We go through one compound from ChEMBL document CHEMBL1799956, “Convergent synthesis and biological evaluation of 2-amino-4-(3',4',5'-trimethoxyphenyl)-5-aryl thiazoles as microtubule targeting agents” (J Med Chem, 2011).

One experiment relates to LoVo. Kind of experiment: Antiproliferative activity against human LoVo cells assessed as growth inhibition after 72 hrs by MTT assay. The experiment is classed as functional, cell-based. (In general: Formazan colour is commonly taken as a measure of viable cells.)
Experiment [1] concerns HeLa. Kind of experiment: Induction of cell cycle arrest at G2/M phase in human HeLa cells assessed as increase in cyclin B1 expression at 10 to 100 nM by Western blot analysis. The experiment is classed as functional, cell-based. The settings on record: TDE = time-dependent effect. The gist of the method: (§1)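 Immunoblot of HeLa lysates after 24 or 48 h of compound treatment at the indicated concentrations. Probed for cyclin B1, p-Cdc2 Y15 and Cdc25c. Slower-migrating Cdc25c bands were taken as a change in phosphorylation.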

In experiment [2] the test system is HeLa. In words: Induction of apoptosis in human HeLa cells assessed as formation of large cells at 10 uM after 24 to 48 hrs using Giemsa's staining by microscopic analysis. Type of experiment: functional, cell-based. The gist of the method: (§2)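 HeLa treated 48 h, Giemsa stained and examined by light microscopy at 60× magnification.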
Experiment [3] deals with HeLa. Kind of experiment: Induction of morphological changes in human HeLa cells assessed as appearance of giant interphase with multiple nuclei of different sizes at 10 nM after 24 hrs using phalloidintetramethylrhodamine B isothiocyanate staining by microscopy. Type of experiment: functional, cell-based. Put shortly:
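HeLa cells were incubated with compound for 24 h. F-actin was stained with a phalloidin–tetramethylrhodamine B isothiocyanate conjugate and nuclei were counterstained with DAPI. Cells were then examined by fluorescence microscopy.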

The test system of another experiment is MCF7. In words: Antiproliferative activity against human MCF7 cells assessed as growth inhibition after 72 hrs by MTT assay. Type of experiment: functional, cell-based. Particulars: MCF7, 72 h.
The test system of experiment [4] is HeLa. In words: Induction of cell cycle arrest at G2/M phase in human HeLa cells assessed as increase in cyclin B1 expression after 24 to 48 hrs by Western blot analysis. Type of experiment: functional, cell-based. The gist of the method:
as §1
(A western blot detects proteins with antibodies after separation by electrophoresis.)

Experiment [5] relates to Jurkat. In words: Induction of apoptosis in human Jurkat cells assessed as multinucleation at 100 uM after 24 to 48 hrs using Giemsa's staining by microscopic analysis. Type of experiment: functional, cell-based. Put shortly: (§3)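 Giemsa staining, then light-microscope examination of cell morphology. HeLa and Jurkat cells were exposed to compound for 24 and 48 h. Magnification 60×.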

The test system of a further experiment is CCRF-CEM. In words: Fold resistance, ratio of IC50 for human vinblastine-resistant CEM/VBL100 cells overexpressing P-gp to IC50 for human CEM cells. Type of experiment: functional. Put shortly:
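Fold resistance taken as the ratio of IC50 in the resistant line to IC50 in the parental line, each IC50 from dose-response curves of at least three independent experiments.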

Experiment [6] concerns HeLa. In words: Induction of apoptosis in human HeLa cells assessed as no change in mitochondrial potential at 100 nM after 48 hrs using JC-1 staining by flow cytometry. Type of experiment: functional, cell-based.
A further experiment has as its target Tubulin (Homo sapiens) (UniProt P68371+Q9H4B7+P0DPH7+P68366+Q13509+Q71U36+P04350+Q3ZCM7+P07437+P68363+Q9BQE3+Q6PEY2+Q13885+Q9BVA1+Q9BUF5). In words: Induction of microtubule disassembly with spherical morphology in human HeLa cells at 10 nM after 24 hrs using DAPI-staining by fluorescence microscopy. Type of experiment: cell-based. Put shortly:
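HeLa cells were exposed to 10 or 100 nM compound for 24 or 48 h, then fixed. Microtubules were stained with FITC-conjugated anti-β-tubulin antibody and imaged by confocal/fluorescence microscopy at 60× magnification.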

Experiment [7] deals with Jurkat. Kind of experiment: Induction of apoptosis in human Jurkat cells assessed as formation of large cytoplasmic vacuoles at 10 uM after 24 to 48 hrs using Giemsa's staining by microscopic analysis. The experiment is classed as functional, cell-based. Put shortly: as §3
Experiment [8] concerns Jurkat. In words: Cell cycle arrest in human Jurkat cells assessed as decrease of cell population at S phase at 1 to 100 nM after 48 hrs using propidium iodide staining by flow cytometry. The experiment is classed as functional, cell-based.
Experiment [9] has as its system HeLa. In words: Cell cycle arrest in human HeLa cells assessed as decrease of cell population at G1 phase at 1 to 100 nM after 24 hrs using propidium iodide staining by flow cytometry. Type of experiment: functional, cell-based. (In flow cytometry, cells or beads pass a laser one at a time.)
The next experiment concerns HL-60. Kind of experiment: Antiproliferative activity against human HL60 cells assessed as growth inhibition after 72 hrs by MTT assay. Type of experiment: functional, cell-based. Particulars: HL-60, 72 h.
Experiment [10] concerns Jurkat. Kind of experiment: Induction of apoptosis in human Jurkat cells assessed as DNA condensation at 10 uM after 24 to 48 hrs using Giemsa's staining by microscopic analysis. Type of experiment: functional, cell-based. The gist of the method: as §3
Experiment [11] concerns HeLa. Kind of experiment: Induction of apoptosis in human HeLa cells assessed as increase in cell viability at 100 nM after 48 hrs by flow cytometry in presence of pan-caspase inhibitor z-VAD.fmk. Type of experiment: functional, cell-based. The gist of the method: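 HeLa incubated 48 h with compound at 100 nM with or without z-VAD.fmk (100 μM); viability measured, mean ± SEM of three independent experiments.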

Experiment [12] relates to HeLa. In words: Antiproliferative activity against human HeLa cells assessed as growth inhibition after 72 hrs by MTT assay. Type of experiment: functional, cell-based.
The subject of experiment [13] is HeLa. In words: Induction of apoptosis in human HeLa cells assessed as DNA condensation at 10 uM after 24 to 48 hrs using Giemsa's staining by microscopic analysis. Type of experiment: functional, cell-based. Put shortly: as §2

pIC50: −log10 of the molar value. Activity calls are given as the source filed them. The rule behind the calls is not given here.

As usually defined, the pIC50 is −log10 of the IC50, conventionally taken in molar units. As to `CCOc1ccc(-c2sc(N)nc2-c2cc(OC)c(OC)c(OC)c2)cc1`, the pIC50 in the experiment with LoVo was 9.15; with MCF7 it was 7.36; with HL-60 it was 9.05; with HeLa [12] it was 10.52. In addition, the Activity entry is “tde” in the experiment on HeLa [1] and “Dose-dependent effect” in the experiment with HeLa [4]. Besides, the result in the experiment with HeLa [2], with HeLa [3], in the experiment on Jurkat [5], at Tubulin (Homo sapiens), in the experiment with Jurkat [7] and with Jurkat [8] was Active. The outcome in the experiment with HeLa [9], in the experiment with Jurkat [10] and in the experiment with HeLa [13] was Active. Also, the “Ratio IC50” value in the experiment on CCRF-CEM is recorded as 0.9. Also, the outcome with HeLa [6] and in the experiment on HeLa [11] was inactive.
